Source: ChEMBL document CHEMBL3580587, “Design of Pyridopyrazine-1,6-dione γ-Secretase Modulators that Align Potency, MDR Efflux Ratio, and Metabolic Stability” (ACS Med Chem Lett, 2015)

biological target: Gamma-secretase; experiment: Modulation of human gamma secretase overexpressed in CHO cells co-expressing wild type human APP assessed as inhibition of amyloid beta-42 production after 24 hrs by ELISA; type: cell-based; settings: not given
How it was run: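 Whole-cell assay in CHO cells expressing wild-type APP; Aβ42 IC50 reported as geometric mean of at least two experiments.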

Q: Which IC50 does the source give for `Cc1cn(-c2ccc3n(c2=O)CCN(CCOc2ccccc2-c2csc(C)n2)C3=O)cn1` here?
A: 302 nM

Q: With `Cc1cn(-c2ccc3n(c2=O)CCN(CCOc2ccccc2-c2cc(C)ns2)C3=O)cn1` as the compound, how does the IC50 read?
A: 104 nM

Q: Which IC50 does the source give for `Cc1cn(-c2ccc3n(c2=O)CCN(CCOc2ccccc2-c2csc(C(F)(F)F)n2)C3=O)cn1` here?
A: 18 nM

Q: With `Cc1cn(-c2ccc3n(c2=O)CCN(CCOc2ccccc2-c2cc(C(F)F)no2)C3=O)cn1` as the compound, how does the IC50 read?
A: 72 nM

Q: For `Cc1cn(-c2ccc3n(c2=O)CCN(CCOc2ccccc2-c2cc(C(F)(F)F)no2)C3=O)cn1`, which IC50 is on record?
A: 17 nM

Q: For `Cc1cn(-c2ccc3n(c2=O)CCN(CCOc2ccc(F)c4nc(C(F)(F)F)sc24)C3=O)cn1`, which IC50 is on record?
A: 25 nM

Q: With `Cc1cn(-c2ccc3n(c2=O)CCN(CCOc2ccccc2C(C)(C)C)C3=O)cn1` as the compound, how does the IC50 read?
A: 128 nM

Q: Which IC50 does the source give for `Cc1cn(-c2ccc3n(c2=O)CCN(CCOc2ccccc2C2CCC2)C3=O)cn1` here?
A: 73 nM

Q: For `Cc1cn(-c2ccc3n(c2=O)CCN(CCOc2ccc(F)cc2C2CC(F)(F)C2)C3=O)cn1`, which IC50 is on record?
A: 59 nM

Q: For `Cc1cn(-c2ccc3n(c2=O)CCN(CCOc2ccc(F)cc2C(C)(C)C(F)(F)F)C3=O)cn1`, which IC50 is on record?
A: 30 nM

Q: With `Cc1cn(-c2ccc3n(c2=O)CCN(CCOc2ccc(F)cc2[C@@H](C)C(F)(F)F)C3=O)cn1` as the compound, how does the IC50 read?
A: 20 nM

Q: With `Cc1cn(-c2ccc3n(c2=O)CCN(CCOc2ccc(F)cc2[C@H](C)C(F)(F)F)C3=O)cn1` as the compound, how does the IC50 read?
A: 85 nM

Q: With `Cc1cn(-c2ccc3n(c2=O)CCN([C@@H](C)COc2ccc(F)cc2[C@@H](C)C(F)(F)F)C3=O)cn1` as the compound, how does the IC50 read?
A: 6 nM

test system: MDR1 (human); experiment: Efflux ratio of apparent permeability from basolateral to apical over apical to basolateral side in MDCK cells expressing human MDR1 at 2 uM after 5 hrs by transwell assay; type: ADME, cell-based, Canis lupus familiaris; settings: dog
How it was run: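 MDR1/MDCK assay using MDCK cells transfected with the human P-glycoprotein gene; efflux ratio reported.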

Q: With `Cc1cn(-c2ccc3n(c2=O)CCN(CCOc2ccccc2C(C)(C)C)C3=O)cn1` as the compound, how does the efflux ratio at 5 h, 2 µM read?
A: 1.7

test system: not listed separately; experiment: Apparent intrinsic clearance in human liver microsomes; type: ADME; settings: read-out: CLH(app)

Q: Which CLint scaled does the source give for `Cc1cn(-c2ccc3n(c2=O)CCN(CCOc2cccc4ccc(F)cc24)C3=O)cn1` here?
A: 8.1 mL/min/kg

Q: For `Cc1cn(-c2ccc3n(c2=O)CCN(CCOc2ccccc2C(C)(C)C)C3=O)cn1`, which CLint scaled is on record?
A: 95.7 mL/min/kg
